Entries after “also recorded” stand apart in the source; their conditions may differ. One block for each compound: values may come before it.
Legend:
[1] = target: T1, AbDapE (Acinetobacter baumannii, UniProt A3M8H2); test: DapE ninhydrin enzyme inhibition assay, AbDapE; assay type: biochemical; details: for Inhibition of AbDapE (in words): tested at 100 μM
Method in brief: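 Purified His-tag-cleaved AbDapE at 8 nM final in 50 mM HEPES pH 7.5, 30 °C. Test compound (DMSO, 5% final) is preincubated with enzyme for 10 min before 2 mM N6-methyl-L,L-SDAP. After 10 min, heat to 100 °C for 1 min, chill, add 2% ninhydrin, 80 °C for 15 min, then read A570.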

[2] = target: T2, HiDapE (Haemophilus influenzae, UniProt P44514); test: Thermal shift assay, HiDapE; assay type: binding; details: for Tm1 HiDapE / Tm2 HiDapE: 200 nM HiDapE + 10× dye
T2 sequence (P44514 1-377): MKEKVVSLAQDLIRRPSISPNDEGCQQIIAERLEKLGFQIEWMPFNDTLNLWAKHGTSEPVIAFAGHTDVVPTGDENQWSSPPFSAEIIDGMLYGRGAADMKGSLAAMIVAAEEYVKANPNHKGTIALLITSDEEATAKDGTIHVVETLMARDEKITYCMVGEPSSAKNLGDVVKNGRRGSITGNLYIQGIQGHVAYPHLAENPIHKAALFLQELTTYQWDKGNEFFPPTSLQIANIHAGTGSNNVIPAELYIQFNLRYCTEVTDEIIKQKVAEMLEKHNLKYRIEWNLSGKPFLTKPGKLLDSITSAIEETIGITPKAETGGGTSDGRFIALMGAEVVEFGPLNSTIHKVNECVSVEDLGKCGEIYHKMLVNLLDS

[3] = target: T1, AbDapE; test: Thermal shift assay, AbDapE native; assay type: binding; details: for Tm1 AbDapE / Tm2 AbDapE: 16 μM AbDapE + 10× dye
Method in brief: (§1)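 SYPRO Orange thermal melt at 10× dye in 50 mM HEPES pH 7.5, 10 µL triplicates. Protein is 16 µM for native AbDapE and 6 µM for SeMet AbDapE, with DMSO kept below 5%. Tm comes from the negative first derivative of the melting curves, further differentiated to the third derivative. Ki is calculated from Tm plotted against log[test compound] using a derived van't Hoff equation.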

[4] = target: AbDapE-SeMet (Acinetobacter baumannii, UniProt A3M8H2); test: Thermal shift assay, AbDapE-SeMet; assay type: binding; details: 6 μM AbDapE-SeMet + 10× dye
Chain of AbDapE-SeMet (A3M8H2 whole entry): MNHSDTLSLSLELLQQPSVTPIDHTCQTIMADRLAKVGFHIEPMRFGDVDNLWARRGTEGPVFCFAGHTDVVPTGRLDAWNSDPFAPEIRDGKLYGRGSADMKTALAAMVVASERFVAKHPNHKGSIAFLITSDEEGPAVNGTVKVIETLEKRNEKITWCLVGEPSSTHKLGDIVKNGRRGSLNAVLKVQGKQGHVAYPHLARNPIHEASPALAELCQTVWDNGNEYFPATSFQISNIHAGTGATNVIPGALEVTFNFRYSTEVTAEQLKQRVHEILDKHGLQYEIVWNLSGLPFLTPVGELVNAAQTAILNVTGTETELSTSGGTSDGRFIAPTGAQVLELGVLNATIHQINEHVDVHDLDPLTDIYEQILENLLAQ
Method in brief: as §1

[5] = tested on: DapE; details: DapE from E. faecium and E. coli studied; cited from earlier work

T1 sequence (A3M8H2 whole entry): as above

Inhibition of AbDapE (in words) [1]: did not inhibit AbDapE significantly
Compound: CC(=O)N1CCc2cc(Cl)c(S(=O)(=O)NCCC(C)C)cc21 [1-acetyl-5-chloro-N-isopentylindoline-6-sulfonamide]
Inhibition of AbDapE (in words) ([1]; listed as indoline sulfonamide): not significantly inhibited; also recorded: did not measurably inhibit

Tm1 HiDapE ([2]; 0.005 μM captopril): 51.5 ± 0.1 °C
Tm2 HiDapE ([2]; 0.005 μM captopril): 78.2 ± 0.1 °C
Tm1 HiDapE ([2]; 0.05 μM captopril): 50.2 ± 0.6 °C
Tm2 HiDapE ([2]; 0.05 μM captopril): 78.6 ± 0.1 °C
Tm1 HiDapE ([2]; 0.1 μM captopril): 50.0 ± 0.8 °C
Tm2 HiDapE ([2]; 0.1 μM captopril): 78.1 ± 0.1 °C
Tm1 HiDapE ([2]; 0.5 μM captopril): 50.5 ± 0.1 °C
Tm2 HiDapE ([2]; 0.5 μM captopril): 78.3 ± 0.1 °C
Tm1 HiDapE ([2]; 0.8 μM captopril): 50.3 ± 0.5 °C
Tm2 HiDapE ([2]; 0.8 μM captopril): 77.9 ± 0.1 °C
Tm1 HiDapE ([2]; 1 μM captopril): 51.2 ± 0.2 °C
Tm2 HiDapE ([2]; 1 μM captopril): 77.8 ± 0.1 °C
Tm1 HiDapE ([2]; 3 μM captopril): 52.2 ± 0.1 °C
Tm2 HiDapE ([2]; 3 μM captopril): 78.0 ± 0.1 °C
Tm1 HiDapE ([2]; 5 μM captopril): 53.2 ± 0.2 °C
Tm2 HiDapE ([2]; 5 μM captopril): 77.8 ± 0.1 °C
Tm1 HiDapE ([2]; 10 μM captopril): 52.9 ± 0.6 °C
Tm2 HiDapE ([2]; 10 μM captopril): 77.9 ± 0.1 °C
Effect on stability (Tm) of HiDapE, in words ([2]; thermal shift assays): stabilize HiDapE
Tm1 AbDapE ([3]; 0.005 μM captopril): 41.9 ± 0.1 °C
Tm2 AbDapE ([3]; 0.005 μM captopril): 62.9 ± 0.1 °C
Tm1 AbDapE ([3]; 0.05 μM captopril): 41.9 ± 0.2 °C
Tm2 AbDapE ([3]; 0.05 μM captopril): 63.3 ± 0.7 °C
Tm1 AbDapE ([3]; 0.1 μM captopril): 41.9 ± 0.1 °C
Tm2 AbDapE ([3]; 0.1 μM captopril): 62.6 ± 0.3 °C
Tm1 AbDapE ([3]; 0.5 μM captopril): 41.9 ± 0.2 °C
Tm2 AbDapE ([3]; 0.5 μM captopril): 63.1 ± 0.4 °C
Tm1 AbDapE ([3]; 0.8 μM captopril): 41.9 ± 0.1 °C
Tm2 AbDapE ([3]; 0.8 μM captopril): 62.3 ± 0.1 °C
Tm1 AbDapE ([3]; 1 μM captopril): 41.7 ± 0.1 °C
Tm2 AbDapE ([3]; 1 μM captopril): 63.4 ± 1.0 °C
Tm1 AbDapE ([3]; 3 μM captopril): 41.7 ± 0.2 °C
Tm2 AbDapE ([3]; 3 μM captopril): 65.1 ± 0.3 °C
Tm1 AbDapE ([3]; 5 μM captopril): 41.4 ± 0.1 °C
Tm2 AbDapE ([3]; 5 μM captopril): 64.1 ± 0.2 °C
Tm1 AbDapE ([3]; 10 μM captopril): 41.1 ± 0.1 °C
Tm2 AbDapE ([3]; 10 μM captopril): 66.6 ± 0.2 °C
Tm1 AbDapE ([3]; 15 μM captopril): 42.0 ± 0.1 °C
Tm2 AbDapE ([3]; 15 μM captopril): 65.5 ± 0.4 °C
Effect on stability of AbDapE, in words ([3]; thermal shift assays): increases the stability
Tm AbDapE-SeMet ([4]; 0.005 μM captopril): 65.3 ± 0.2 °C
Tm AbDapE-SeMet ([4]; 0.05 μM captopril): 65.5 ± 0.1 °C
Tm AbDapE-SeMet ([4]; 0.1 μM captopril): 65.3 ± 0.2 °C
Tm AbDapE-SeMet ([4]; 0.5 μM captopril): 65.1 ± 0.1 °C
Tm AbDapE-SeMet ([4]; 0.8 μM captopril): 66.1 ± 0.1 °C
Tm AbDapE-SeMet ([4]; 1 μM captopril): 65.7 ± 0.1 °C
Tm AbDapE-SeMet ([4]; 3 μM captopril): 66.4 ± 0.3 °C
Tm AbDapE-SeMet ([4]; 5 μM captopril): 67.2 ± 0.2 °C
Tm AbDapE-SeMet ([4]; 10 μM captopril): 68.5 ± 0.1 °C
IC50 ([1]; AbDapE IC50, ninhydrin assay, 8 nM enzyme, 2 mM N^6-methyl-L,L-SDAP): 1200 nM
Mode of inhibition of AbDapE ([1]; kinetic assays, modified ninhydrin assay): competitive inhibitors
Compound: C[C@H](CS)C(=O)N1CCC[C@H]1C(=O)O [Captopril]

Compound: CCN(CC)C(=S)SSC(=S)N(CC)CC [disulfiram]
Effect on Tm values of DapE, in words [5]: lowering of the Tm values

— PMC10809365 (ACS Omega, 2024)
